In article PMC11238050 (Research and Practice in Thrombosis and Haemostasis, 2024):
Where two headings read alike, the source gives them in different places.

Tests used:
human blood coagulation = test: Thromboelastography; settings: 0.3 mM SAB
Method in brief: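 Thromboelastography used citrated (3.2%) whole blood from healthy human donors, treated with test compound (0.3 mM) or an equal volume of PBS. Samples were recalcified with 0.2 M CaCl2 stock and analysed on a TEG analyser.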

thrombin [1] = target: T1, thrombin (Homo sapiens, UniProt P00734); test: Intrinsic fluorescence spectrophotometry binding, thrombin; settings: after 24 hours at room temperature
[2] = Stability of SAB in solution on storage and freeze-thaw; assay type: physicochemical; settings: inhibitory function for platelet aggregation
lysozyme [3] = test: Isothermal titration calorimetry, lysozyme control; assay type: binding; settings: 20 μM lysozyme, 0.312 mM SAB titrant, 20 °C, PBS pH 7.4
Method in brief: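 ITC at 20 °C in PBS pH 7.4 was run with 20 μM lysozyme in the cell and test compound (0.312 mM) as titrant. Protocol: 60 s initial delay, 2 µL purge injection, then 34 injections of 8 µL every 300 s. The first point was discarded, and data were corrected for heat of dilution from titrant-into-buffer runs.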

human blood clot = test: Whole blood clot formation assay; settings: 0.3 mM SAB
Method in brief: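 Blood was diluted 3-fold and treated with test compound (0.3 mM final, in PBS) or blank PBS. It was recalcified with 1 mM CaCl2 plus 2 U/mL thrombin and incubated 90 min at 37 °C. Clots were removed from the serum, and dry weight was measured after 24 h at room temperature (20 °C).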

[4] = system: carotid artery thrombosis; test: Ferric chloride carotid artery thrombosis model; assay type: in vivo, C57BL/6J mice; settings: 15 mpk SAB via tail vein at 50% flow reduction, 10% ferric chloride
Method in brief: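 Isoflurane-anaesthetised C57BL/6J mice (>8 weeks, 20–35 g) had filter paper soaked in 10% FeCl3 applied to the carotid adventitia for 180 s. The vessel was rinsed with warm saline. Doppler flow probe recorded flow for 30 min. At 50% flow reduction, test compound (15 mpk, ~0.3 mM blood level) or saline was given via the tail vein. Flow recovery and occlusion time were recorded.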

[5] = system: cell-free human blood plasma coagulation; test: Clot turbidity assay; settings: read-out: EC50, delay of cell-free human blood plasma coagulation; clot turbidity at 405 nm, 37 °C, 0.1 U/mL thrombin
[6] = system: human platelet thrombus formation; test: Collagen-coated perfusion chamber analysis; assay type: cell-based; settings: 0.32 mM SAB
Method in brief: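 Heparinised (5 U/mL) human whole blood was labelled with 1 μM DiOC6 for 20 min at 37 °C, then incubated with test compound or PBS for 10 min. It was perfused over a collagen-coated glass chamber for 3 min at 1800 or 300 s^−1. Platelet adhesion was recorded by fluorescence microscopy during perfusion, and thrombus mean fluorescence intensity was quantified.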

[7] = system: platelets (gel-filtered / PRP); test: Collagen- and ADP-induced platelet aggregation; assay type: cell-based, human
Method in brief: (§1)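 Human platelets in PRP or PIPES buffer, adjusted to 3.0 × 10^8/mL and preincubated 10 min at 37 °C with test compound in PBS (pH 7.4; 0.1–0.3 mM) or PBS alone. Agonists were bovine thrombin 0.02 U/mL, collagen 5 μg/mL or ADP 20 μM. Light-transmission aggregometry was run at 37 °C with stirring at 1000 rpm and recorded for at least 8 min.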

[8] = system: Human gel-filtered platelet; test: Thrombin-induced platelet aggregation assay; assay type: cell-based; settings: […] SAB, 0.02 U/mL thrombin
Method in brief: as §1

human platelet = assay type: cell-based
thrombin [9] = target: T1, thrombin; test: Isothermal titration calorimetry, thrombin; assay type: binding; settings: ITC, 20 °C, PBS pH 7.4
[10] = system: thrombus formation in mouse cremaster arterioles; test: Laser-injury intravital microscopy thrombosis model; settings: 0.010 mM final in vivo SAB concentration, jugular vein injection
Method in brief: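 Mice received fluorescently labelled anti-GPIb antibody (1 µg/g) through a jugular vein cannula before injury. Test compound was injected via the jugular cannula to a 0.010 mM final in vivo level, calculated from body weight (80 µL/g blood volume). Multiple cremaster arteriole injuries were made with a pulsed nitrogen dye laser. Thrombus formation was imaged by intravital microscopy and quantified as platelet MFI.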

lysozyme [11] = test: Intrinsic fluorescence spectrophotometry binding, lysozyme control; settings: SAB titrated with lysozyme 0 to 95.6 μM, 20 °C
Method in brief: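 Intrinsic fluorescence of test compound (27.2 ± 0.4 μM) in PBS, 20 °C, titrated with lysozyme 0–95.6 μM; blank PBS titrated separately. Excitation 382 nm, emission peak ~498 nm, with inner-filter correction. Integrated emission was averaged, normalised and plotted against protein concentration, then fitted to a binding model for apparent Kd. Four trials.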

[12] = system: human platelet-poor plasma coagulation; test: Prothrombin time and activated partial thromboplastin time measurement; settings: 0.6 mM SAB, human cell-free plasma
Method in brief: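 Human platelet-poor plasma was tested in a steel-ball coagulometer. For PT, RecombiPlasTin 2G and its diluent stood 20 min at room temperature, were mixed 1:1 and warmed 5 min at 37 °C, then added to plasma (2:1 v/v). For aPTT, SynthASil was incubated 2 min at 37 °C, then 20 mM CaCl2 was added. Both end-points were time to solid gel.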

[13] = flow cytometry, human platelets
[14] = flow cytometry, thrombin-stimulated human platelets

## Salvianolic acid B [SAB]
Human blood coagulation
  initiation of human blood coagulation (R-time) in TEG: significantly prolonged
Thrombin [1]
  decrease in the SAB-thrombin complex signal: less than 3%
[2]
  effect of prolonged storage in solution and repeated freeze-thaw cycles on SAB: decreased SAB inhibitory function
Lysozyme [3]
  binding to lysozyme (ITC): no interaction
Human blood clot
  dry weight of the human blood clot: significantly reduced
[4]
  carotid blood flow: rescued
  vessel occlusion (time): prolonged
[5]
  EC50: 62 ± 70 µM
[6]; 300 s^−1, collagen-coated chamber
  human platelet thrombus formation, venous shear rate: significantly inhibited
[6]; 1800 s^−1, collagen-coated chamber
  human platelet thrombus formation, arterial shear rate: significantly inhibited
[7]; PRP, 20 μM ADP
  ADP-induced platelet aggregation: attenuated
[7]; gel-filtered platelets, 5 μg/mL collagen
  collagen-induced platelet aggregation: attenuated
[8]
  platelet aggregation: completely abolished
Human platelet
  thrombin-induced platelet surface expression of Ricinus communis agglutinin-1 (RCA-1): significantly reduced
Human platelet; [13]
  thrombin-induced platelet surface expression of P-selectin: significantly reduced
  thrombin-induced platelet surface expression of annexin-V: significantly reduced
Human platelet; [14]
  binding of PAC-1 monoclonal antibody (αIIbβ3 integrin activation): significantly decreased
  binding of fibrinogen (αIIbβ3 integrin activation): significantly decreased
Thrombin [9]
  Hill coefficient nH: 1.1
  ΔH1: 18 ± 1 kcal/mol
  ΔH2: 180 ± 6 kcal/mol
  −TΔS1: -27 ± 1 kcal/mol
  −TΔS2: -185 ± 12 kcal/mol
Thrombin [9]; read-out: Kd1
  Kd: 0.62 ± 0.08 µM
Thrombin [9]; read-out: dissociation constant Kd2 (weak binding site)
  Kd: 37 ± 4 µM
[10]
  reduction of thrombus formation in mouse cremaster vessels (platelet MFI): approximately 65% ± 5%
Lysozyme [11]
  binding to lysozyme (fluorescence): no direct interactions
[12]
  activated partial thromboplastin time (aPTT): prolonged
  prothrombin time (PT): prolonged
